Three compounds from article PMC9545559 (International Journal of Cancer, 2022) can be followed below.

The structures appear in SMILES notation.

Holding throughout (assay type): in vivo, human
Data set [1] concerns patients with untreated locally advanced or metastatic PDAC. The data set can be described thus: Phase II safety and adverse events. The following applies: for patients with dose reduced due to occurrence of AEs: n = 24, combination ivaltinostat + gemcitabine + erlotinib; for Anemia, Number of patients (%) / Anorexia, Number of patients (%) / Fatigue, Number of patients (%) / Febrile neutropenia, Number of patients (%) / Neutropenia, Number of patients (%) / Pneumonia, Number of patients (%) / Thrombocytopenia, Number of patients (%): treatment-related. The gist of the method:
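Patients on ivaltinostat 250 mg/m2 IV with gemcitabine 1000 mg/m2 IV (days 1, 8, 15) and erlotinib 100 mg/day orally, 28-day cycles. Vital signs, AEs, ADRs, serious AEs, ECG and clinical laboratory tests checked on days 1, 8 and 15 of each cycle. AEs graded by NCI CTCAE v4.0. Safety set: all patients given ≥1 dose.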

A short description of data set [2]: Pharmacokinetic analysis of ivaltinostat in the phase I study. To be noted: first day after single administration, mean.
The test system of data set [3] is patients with untreated locally advanced or metastatic PDAC. Kind of data set: Phase I 3 + 3 dose escalation. The following applies: Level III: ivaltinostat 312.5 mg/m^2 + gemcitabine + erlotinib; four patients. The gist of the method:
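3 + 3 escalation: ivaltinostat IV from 187.5 to 250 or 312.5 mg/m2, plus gemcitabine 1000 mg/m2 IV on days 1, 8, 15 and erlotinib 100 mg/day orally in 28-day cycles. DLT graded by NCI CTC v4.0: grade 4 neutropenia ≥6 days, grade 3/4 thrombocytopenia with bleeding, grade 3 neutropenia with fever >38.5°C, or drug-related nonhematologic grade 3/4 toxicity. MTD: ≤1 DLT per six-patient cohort.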

Setting [4] is: 24 subjects, ivaltinostat + gemcitabine + erlotinib.

One may read the Cmax as the peak of the concentration-time curve.

With `Nc1ccn([C@@H]2O[C@H](CO)[C@@H](O)C2(F)F)c(=O)n1` [gemcitabine, reference compound], the “patients with dose reduced due to occurrence of AEs” value (shortened to “patients with dose reduced due”) in data set [1] was found to be 12.5%.

For the compound `C#Cc1cccc(Nc2ncnc3cc(OCCOC)c(OCCOC)cc23)c1` [erlotinib, reference compound], in data set [1], the “patients with dose reduced due” value was “no patient received a reduced dose”.

As to `CN(C)CCCNC(=O)/C(=C/CCCCC(=O)NO)COc1cccc2ccccc12` [ivaltinostat], in data set [2] (187.5 mg/m^2 iv, n=3), the Cmax amounted to 9553 ng/mL and the Terminal half-life turned out to be 7.3 h. In data set [2] (250 mg/m^2 iv, n=3), this compound showed a Cmax of 8062 ng/mL and a Terminal half-life of 5.7 h. In data set [2] (312.5 mg/m^2 iv, n=4), the highest concentration (Cmax) is given as 12 782 ng/mL and the Terminal half-life was 6.6 h. Moreover, the “dose-limiting toxicity (DLT)” value in data set [3] is recorded as “A DLT, febrile neutropenia grade 3”. In addition, in data set [1], the “drop-out of the study due to intolerable AEs” value was “no cases” and the “patients with dose reduced due” value was found to be 12.5%. Moreover, the “subjects with ADRs of grade 3 or 4 severity” value in data set [1] (15 of 24 subjects) is 62.5%. In addition, in data set [1] (24 subjects), the “ADR: decreased appetite” value is 11 events, the “ADR: decreased platelet count” value was determined as 15 events, the “ADR: nausea” value was 10 events and the “ADR: rash” value stood at 11 events. Moreover, in data set [1] (24 subjects), the “ADR: vomiting” value stood at 10 events, the “ADRs with grade 3 or 4 severity” value was 26 events and the “grade 5 (death) events” value was “no grade 5 (death) events”. For the same compound, in data set [1] (setting [4]), the AEs reported worked out at 218 events and the “adverse drug reactions (ADRs)” value came to 114 events. Besides, in data set [1] (n = 24, text), the “treatment-related grade 3 or 4 anemia” value turned out to be 16.7%, the “treatment-related grade 3 or 4 neutropenia” value was 33.3% and the “treatment-related grade 3 or 4 thrombocytopenia” value was 29.2%. In data set [1] (Grade 3 (n = 24)), the “Anemia, Number of patients (%)” value is listed as 4 (16.7) patients (%); the “Anorexia, Number of patients (%)” value was 2 (8.3) patients (%); the “Fatigue, Number of patients (%)” value is reported as 2 (8.3) patients (%); the “Febrile neutropenia, Number of patients (%)” value (from here on “Febrile neutropenia … (%)”) is on record as 2 (8.3) patients (%). In data set [1] (Grade 3 (n = 24)), the “Neutropenia, Number of patients (%)” value is on record as 3 (12.5) patients (%); the “Pneumonia, Number of patients (%)” value is 0 patients (%); the “Thrombocytopenia, Number of patients (%)” value is reported as 4 (16.7) patients (%). In addition, in data set [1] (Grade 4 (n = 24)), the “Anemia, Number of patients (%)” value is 0 patients (%); the “Anorexia, Number of patients (%)” value is given as 0 patients (%); the “Fatigue, Number of patients (%)” value was 0 patients (%); the “Febrile neutropenia … (%)” value was 0 patients (%). Besides, in data set [1] (Grade 4 (n = 24)), the “Neutropenia, Number of patients (%)” value is listed as 5 (20.8) patients (%); the “Pneumonia, Number of patients (%)” value is 1 (4.2) patients (%); the “Thrombocytopenia, Number of patients (%)” value is given as 3 (12.5) patients (%). In data set [1] (Total grade 3 and 4 (n = 24)), the “Anemia, Number of patients (%)” value is given as 4 (16.7) patients (%); the “Anorexia, Number of patients (%)” value was 2 (8.3) patients (%); the “Fatigue, Number of patients (%)” value is reported as 2 (8.3) patients (%); the “Febrile neutropenia … (%)” value is given as 2 (8.3) patients (%). In data set [1] (Total grade 3 and 4 (n = 24)), the “Neutropenia, Number of patients (%)” value is 8 (33.3) patients (%); the “Pneumonia, Number of patients (%)” value is given as 1 (4.2) patients (%); the “Thrombocytopenia, Number of patients (%)” value is given as 7 (29.2) patients (%).
